{"source": "ChEMBL document CHEMBL3232767", "about": "“Synthesis of the antiproliferative agent hippuristanol and its analogues from hydrocortisone via Hg(II)-catalyzed spiroketalization: structure-activity relationship” (J Med Chem, 2014)", "note": "Calls of active or inactive are those of the source. The rule behind the calls is not given here."}
{"species": "Oryctolagus cuniculus", "experiment": "Inhibition of translation in rabbit reticulocyte lysates using SP6 RNA polymerase at 10 uM by FF/HCV/Ren reporter gene assay", "type": "functional", "in_short": "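Bicistronic mRNA (cap-dependent FF, HCV IRES-driven Ren as internal standard) translated in vitro at 4 ng/μL in rabbit reticulocyte lysate; compounds at 10 μM final vs 0.5% DMSO vehicle; anisomycin as control. FF and Ren luciferase read by luminometer, normalized to vehicle set at 1; duplicates averaged, error of the mean given.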"}
{"smiles": "C[C@H]1C[C@@]2(O[C@H]3C[C@H]4[C@@H]5CC[C@H]6C[C@@H](O)CC[C@]6(C)[C@H]5[C@@H](O)C[C@]4(C)[C@H]3[C@@]2(C)O)OC1(C)C", "inhibition": "inactive"}
{"smiles": "C[C@H]1C[C@]2(O[C@H]3C[C@H]4[C@@H]5CC[C@H]6C[C@H](O)CC[C@]6(C)[C@H]5[C@@H](O)C[C@]4(C)[C@H]3[C@H]2O)OC1(C)C", "inhibition": "inactive"}
{"smiles": "C[C@H]1C[C@]2(O[C@H]3C[C@H]4[C@@H]5CC[C@H]6C[C@H](O)CC[C@]6(C)[C@H]5[C@@H](O)C[C@]4(C)[C@H]3[C@]2(O)CO)OC1(C)C", "inhibition": "inactive"}
{"smiles": "C[C@H]1C[C@@]2(O[C@H]3C[C@H]4[C@@H]5CC[C@H]6C[C@H](O)CC[C@]6(C)[C@H]5[C@@H](O)C[C@]4(C)[C@H]3[C@H]2O)OC1(C)C", "inhibition": "inactive"}
{"smiles": "CC[C@@]1(O)[C@H]2[C@H](C[C@H]3[C@@H]4CC[C@H]5C[C@H](O)CC[C@]5(C)[C@H]4[C@@H](O)C[C@@]32C)O[C@@]12C[C@H](C)C(C)(C)O2", "inhibition": "inactive"}
{"smiles": "CC[C@@]1(O)[C@H]2[C@H](C[C@H]3[C@@H]4CC[C@H]5C[C@H](O)CC[C@]5(C)[C@H]4[C@@H](O)C[C@@]32C)O[C@]12C[C@H](C)C(C)(C)O2", "inhibition": "inactive"}
{"smiles": "C[C@H]1C[C@@]2(O[C@H]3C[C@H]4[C@@H]5CC[C@H]6C[C@H](O)CC[C@]6(C)[C@H]5[C@@H](O)C[C@]4(C)[C@H]3[C@@]2(C)O)OC1(C)C", "inhibition": "Active"}
{"smiles": "COc1ccc(C[C@H]2NC[C@H](O)[C@H]2OC(C)=O)cc1", "inhibition": "Active"}
{"smiles": "C[C@H]1C[C@]2(O[C@H]3C[C@H]4[C@@H]5CC[C@H]6C[C@H](O)CC[C@]6(C)[C@H]5[C@@H](O)C[C@]4(C)[C@H]3C2=O)OC1(C)C", "inhibition": "inactive"}
{"smiles": "C[C@H]1C[C@@]2(O[C@H]3C[C@H]4[C@@H]5CC[C@H]6C[C@H](N)CC[C@]6(C)[C@H]5[C@@H](O)C[C@]4(C)[C@H]3[C@@]2(C)O)OC1(C)C", "inhibition": "inactive"}
{"smiles": "C[C@H]1C[C@]2(O[C@H]3C[C@H]4[C@@H]5CC[C@H]6C[C@H](O)CC[C@]6(C)[C@H]5[C@@H](O)C[C@]4(C)[C@H]3[C@@]2(C)O)OC1(C)C", "inhibition": "Active"}
